Screens: PubChem BioAssay, several laboratories
DNMT1 block: human DNMT1 methyltransferase inhibitors, primary screen, biochemical, molecular beacon, fluorescence, HinP1I cleavage, uHTS; DNA (cytosine-5)-methyltransferase 1 (Homo sapiens), P26358; inhibition (reported as % activation of signal), % at 10 µM; actives 0.83% (n = 360,000); AID 588458, 2011; in the data active means inhibition above about 50%
Target sequence (P26358 504-1616 limits assumed): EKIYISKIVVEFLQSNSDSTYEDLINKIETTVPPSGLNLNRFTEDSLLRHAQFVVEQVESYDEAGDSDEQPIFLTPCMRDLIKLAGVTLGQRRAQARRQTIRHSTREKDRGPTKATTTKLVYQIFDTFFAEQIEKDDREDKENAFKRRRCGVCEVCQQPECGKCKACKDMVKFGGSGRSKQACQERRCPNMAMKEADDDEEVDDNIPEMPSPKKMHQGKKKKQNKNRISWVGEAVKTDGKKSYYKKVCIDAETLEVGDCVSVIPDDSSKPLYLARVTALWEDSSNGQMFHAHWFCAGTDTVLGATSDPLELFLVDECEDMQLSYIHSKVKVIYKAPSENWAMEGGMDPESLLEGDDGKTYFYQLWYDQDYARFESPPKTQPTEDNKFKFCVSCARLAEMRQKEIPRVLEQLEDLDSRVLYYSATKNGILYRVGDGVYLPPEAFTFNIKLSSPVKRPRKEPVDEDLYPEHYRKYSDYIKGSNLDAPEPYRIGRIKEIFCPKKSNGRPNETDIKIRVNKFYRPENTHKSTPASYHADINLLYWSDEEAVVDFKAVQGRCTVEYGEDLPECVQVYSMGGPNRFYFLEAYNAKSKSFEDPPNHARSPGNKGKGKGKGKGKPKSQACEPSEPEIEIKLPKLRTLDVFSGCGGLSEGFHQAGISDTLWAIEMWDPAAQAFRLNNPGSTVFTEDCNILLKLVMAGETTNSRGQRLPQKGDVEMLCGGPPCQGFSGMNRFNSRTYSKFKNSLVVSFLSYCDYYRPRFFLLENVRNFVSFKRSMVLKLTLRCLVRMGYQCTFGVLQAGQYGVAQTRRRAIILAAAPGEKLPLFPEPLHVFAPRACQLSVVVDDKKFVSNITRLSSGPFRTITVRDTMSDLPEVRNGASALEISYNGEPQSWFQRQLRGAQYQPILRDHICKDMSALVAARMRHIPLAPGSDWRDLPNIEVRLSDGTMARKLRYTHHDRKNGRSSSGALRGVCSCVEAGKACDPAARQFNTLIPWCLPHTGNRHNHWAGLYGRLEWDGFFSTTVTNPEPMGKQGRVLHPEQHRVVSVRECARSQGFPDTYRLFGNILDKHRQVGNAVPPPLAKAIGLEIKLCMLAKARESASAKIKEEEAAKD
Scp-1 inhibitor: Scp-1 phosphatase inhibitors, primary screen, biochemical, colorimetric, uHTS | Recombinant Scp1, phosphopeptide, malachite green phosphate absorbance | actives 0.88% (n = 340,000) | Carboxy-terminal domain RNA polymerase II polypeptide A small phosphatase 1 (Homo … | inhibition, % at 20 µM | AID 493091, 2011;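 active means inhibition above about 50% at 20 µM, limit read from the data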;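 further: plate controls were DMSO wells with enzyme for no effect and wells lacking enzyme for full effect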
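Test system: SCP-1 catalytic domain; Buffer or medium: Acidic Tris acetate buffer with magnesium and detergent; Also added: Phosphorylated 17-residue peptide substrate; Compound: single 20 µM dose, 1% DMSO; Schedule: enzyme reaction 45 min at room temperature, colour 5 min, stabilisation 30 min; Signal: Phosphate-binding colour reagent, absorbance read at 630 nm.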
LMPTP inh: LMPTP phosphatase inhibitors, primary screen, biochemical, fluorescence intensity, uHTS; Low molecular weight phosphotyrosine protein phosphatase (Homo sapiens), P24666; recombinant LMPTP-A, OMFP fluorogenic substrate; inhibition, % at 20 µM; actives 0.22% (n = 360,000); AID 651560, 2012;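 active means compounds that cut the enzyme signal by at least half of the control window in the single-dose screen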;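 further: plate controls were DMSO wells with enzyme plus substrate for no effect and substrate without enzyme for full effect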
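Test system: LMPTP-A phosphatase enzyme. Amount: LMPTP-A at 0.625 nM final in the reaction. Reagent: OMFP substrate, 400 µM final. Times: 50 min at room temperature. Signal: endpoint fluorescence intensity from OMFP dephosphorylation. Read-out basis: % inhibition. Benchmarks: no-enzyme and uninhibited controls.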
STEP block: STEP phosphatase inhibitors, primary screen, biochemical, fluorescence intensity, uHTS. actives 0.25% (n = 360,000). recombinant STEP, OMFP fluorogenic substrate. inhibition, % at 20 µM. Tyrosine-protein phosphatase non-receptor type 5 (Homo sapiens), P54829;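 active means inhibition at 20 µM, scaled per plate between control wells, above about 37%, limit read from the data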;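 further: 0% = DMSO with enzyme and substrate and 100% = substrate only without enzyme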
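System: isolated STEP enzyme; schedule: 20 min enzyme reaction at room temperature, protected from light; medium: Bis-Tris buffer pH 6.0, 2.5 mM DTT, 0.005% Tween 20; signal: fluorescence, 480/540 nm; dosing: single compound dose of 20 µM, 1% DMSO final; also added: OMFP substrate, 25 µM final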
GRK2 inh: compounds blocking aptamer binding on GRK2 – biochemical, human GRK2, bead flow cytometry, HTS, primary screen | inhibition of aptamer binding, % at 10 µM | FAM-aptamer displacement from GRK2 | AID 488847, 2010 | actives 0.59% (n = 330,000) | Beta-adrenergic receptor kinase 1 (Homo sapiens), P25098;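 active means inhibition of aptamer binding above 40%, roughly 3 SD of noise, on plates passing a quality check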;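 further: median bead fluorescence of bound FAM aptamer so fluorescent compounds give negative values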
SUMO1 PPI mod: modulators of SUMO1 protein-protein interactions, primary screen, biochemical, uHTS. actives 0.33% (n = 360,000). inhibition, % at 20 µM. SUMO1 binding to a labelled peptide, TR-FRET, 1 h; in the data active means inhibition above about 37%
GRK2 CP1: GRK2 aptamer-displacing inhibitors, retest, confirmation, biochemical, cherry pick 1, bead flow cytometry | shares compounds with GRK2 inh | bead-bound GRK2, FAM-aptamer displacement | aptamer displacement, % at 10 µM | actives 4% (n = 2,000) | AID 504451, 2011;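 active means aptamer displacement above 40%, near three times the noise of non-fluorescent compounds, on plates passing quality checks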;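 further: negative values mostly reflect intrinsic compound fluorescence rather than true enhancement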
Aptamer quench SP: counter-screen for GRK2 aptamer inhibitors: fluorescent aptamer quenchers; AID 504580; 2,000 tested, under 10 active; fluorescence response (% of DMSO), % at 10 µM; Carboxyfluorescein RNA aptamer on beads, flow cytometry quenching; stronger effect = lower value; shares compounds with GRK2 inh;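 active means compounds that quench the bead-bound fluorescent RNA probe, cutting fluorescence to under half of the solvent control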;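 further: counterscreen run without GRK2 so only probe quenching by compound is measured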
GRK2 CP2: GRK2 aptamer-displacing inhibitors, hit retest, confirmation, biochemical, cherry pick 2, bead flow cytometry. shares compounds with GRK2 inh. bead-bound GRK2, FAM-aptamer displacement. inhibition of aptamer binding, % at 10 µM. 360 tested, under 10 active. AID 504782, 2011;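 active means inhibition of aptamer binding above 40%, about triple the noise seen with nonglowing compounds, on plates passing quality control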;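 further: negative values mostly come from compounds that fluoresce themselves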
FAM quench SP: quenches fluorescent RNA aptamer, GRK2 hit artifact | shares compounds with GRK2 inh | carboxyfluorescein RNA aptamer beads, flow cytometry quenching; stronger effect = lower value | fluorescence response vs DMSO, % at 10 µM | 360 tested, under 10 active | AID 588494;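 active means response vs DMSO under 50%, meaning signal dropped by over half, treated as fluorescence quencher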;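 further: labelled aptamer on streptavidin beads without GRK2 as a quench counter-screen; 100% = bead fluorescence of DMSO wells and lower means quenching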
* = called active by the depositor; · = no result given. Most compounds without a hit are left out; they make up all but 2.1% or so of the library.

SMILES	DNMT1 block	Scp-1 inhibitor	LMPTP inh	STEP block	GRK2 inh	SUMO1 PPI mod	GRK2 CP1	Aptamer quench SP	others
CC(=O)Nc1ccc(OCC(=O)NCc2ccccc2)cc1	7	-3	-1	2	100*	1	0	91
CN1CCc2c(sc(NC(=O)CS(=O)(=O)c3ccccc3)c2C(N)=O)C1	2	-5	-1	2	3	1	·	·	GRK2 CP2=-4;FAM quench SP=100
O=C(Nn1cnnc1)c1cc(Br)ccc1Cl	1	1	-1	0	53*	1	-1	100
Cc1cccc(C(=O)NNC(=O)c2ccccc2C)c1	8	-1	1	1	1	0	·	·
O=C(CSc1oc(-c2ccc(F)cc2)nc1S(=O)(=O)c1ccc(F)cc1)NCC1CCCO1 (stereo not given)	5	1	1	-3	1	1	·	·
C/C(=C\C(=O)c1ccc(C)cc1)Nc1cccc(O)c1	-2	-3	0	-1	34	-9	1	100
Cc1ccc(/C=C2\SC(=S)N(CC3CCCO3)C2=O)o1 (stereo not given)	-6	7	3	3	22	-19	·	·
CCCCNC(=O)CN1C(=O)NC2NC(=O)NC21 (stereo not given)	-1	22	-1	0	98*	8	3	97
C=CCn1c(SCc2nc3sc(C(=O)O)c(C)c3c(=O)[nH]2)nnc1-c1ccc(F)cc1	8	8	-2	-1	1	5	·	·
CCN(CC)C(=O)Cc1cc(C(=O)O)c2ccccc2n1	0	-3	-1	-1	29	9	-8	104
CC(=O)c1ccc(-n2nncc2C(C)(C)C)cc1	0	-6	-1	-3	1	-2	·	·
Cc1ccc(NCc2ccccc2O)cc1	-2	-11	-1	-4	0	2	·	·
O=C(CC1SC(N2CCCCC2)=NC1=O)Nc1cccc(C(=O)NCc2ccccc2)c1 (stereo not given)	1	-15	-1	2	3	-1	-1	99
CCN(C(=S)Nc1cccc2ccccc12)c1ccccc1	5	·	-1	-1	·	3	·	·
COc1ccc2cc(C#N)c(SCC(=O)N3CC(=O)Nc4ccccc43)nc2c1	-3	-5	1	1	0	-66	·	·
O=C(N/N=C/c1cccc(OC(=O)c2ccc3c(c2)OCO3)c1)c1cncc(Br)c1	3	-2	-1	2	1	-3	·	·
CCN(CCC(=O)O)c1ccccc1	-1	2	-3	0	1	0	·	·
CCOC(=O)C(C(=O)OCC)c1cc(Br)c2noc3c2c1C(=O)c1ccccc1-3	57*	27	24	-5	51*	36	11	102
COc1cc(NC(C(=O)Nc2cccc(C(C)=O)c2)c2ccccc2)cc(OC)c1OC (stereo not given)	-7	1	1	-3	76*	-5	·	·	GRK2 CP2=13;FAM quench SP=105
COc1ccc(-n2c(SCC(=O)Nc3ccc(NC(C)=O)cc3)nc3ccccc3c2=O)cc1	-8	-4	-1	2	1	11	·	·
COc1ccc(N=Cc2nc(-c3ccccc3)oc2OC(C)=O)cc1	-5	-5	-1	11	73*	-1	1	97
COc1ccc2c(C)cc(SCC(=O)Nc3cc(C(N)=O)cc(C(N)=O)c3)nc2c1	-2	50	0	20	0	-149	·	·
O=C(Nc1cc2c(cc1Cl)OCCCO2)c1ccccc1	-2	-8	-3	0	1	1	·	·
Cc1ccc(C)c(S(=O)(=O)NCCCc2ccccc2)c1	1	2	1	0	81*	30	0	109
N#Cc1cnc(NCc2ccc(Cl)cc2Cl)nc1	-1	-1	-3	1	1	-3	·	·
SMILES	DNMT1 block	Scp-1 inhibitor	LMPTP inh	STEP block	GRK2 inh	SUMO1 PPI mod	GRK2 CP1	Aptamer quench SP	others
CCOC(=O)[C@H](CCc1ccccc1)N[C@@H](C)C(=O)N1[C@H](C(=O)O)C[C@@H]2CCC[C@@H]21	2	-6	-1	8	0	4	·	·
O=C(CCN1C(=O)c2ccccc2C1=O)Nn1cnnc1	0	1	0	-2	52*	-6	2	94
CCCN(CC(=O)Nc1ccccc1C)C(=O)C1CC(=O)N(c2cccc(C)c2C)C1 (stereo not given)	0	-9	-3	-3	4	12	1	98
O=C(Nc1ccc(F)cc1)N1CCN(c2ncccn2)CC1	3	1	0	-1	94*	0	-2	98
N#CCCN(C(=O)COC(=O)c1cc(=O)[nH]c2ccccc12)c1ccccc1	0	-10	0	0	45*	-32	-1	101
CNC(=O)NC(=O)COC(=O)c1n[nH]c2ccccc12	1	-1	0	1	45*	-2	0	98
COc1ccc(S(=O)(=O)N2CCCC2)cc1OC	1	0	0	1	1	0	·	·
O=Cc1ccc(OCC(=O)Nc2ccccc2-c2ccccc2)cc1	2	-9	-1	-2	61*	5	-5	130
CCn1cc(CN2CCCC(C(=O)Nc3cccc(-n4cccn4)c3)C2)cn1 (stereo not given)	0	·	0	1	·	1	·	·
Cc1ccc(Nc2cc(C)c3ccc(O)cc3n2)cc1C	-5	0	0	0	0	-3	·	·
Cc1ccc(C(=O)O)cc1N1CCCC1=O	7	4	0	-2	61*	0	0	96
